VIM-2 inhibitor: VIM-2 metallo-beta-lactamase inhibitors, primary screen, biochemical, epi-absorbance readout, Pseudomonas aeruginosa enzyme | purified VIM-2, nitrocefin hydrolysis, epi-absorbance fluorescence | inhibition, % at 5.6 µM | 290,000 compounds, 0.89% hits;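 active means inhibition above the mean of all tested compounds plus 3 SD, cutoff set per screening run, cut at about 7.5% in these data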;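 further: red hydrolysis product quenches plate fluorescence so inhibitors raise well fluorescence; 0% = enzyme with DMSO and 100% = DMSO without enzyme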
PfM18AAP inh: PfM18AAP inhibitors, malaria aminopeptidase, primary screen, biochemical, QFRET, recombinant enzyme | 290,000 compounds, 1.2% hits | inhibition, % at 7.35 µM | H-Glu-NHMec fluorogenic cleavage | AID 1822, 2009;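 active means inhibition above the campaign mean inhibition over all tested compounds plus 3 SD, cut at about 28% in these data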;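 further: 0% = plate median of test compound wells and 100% = 2 mM ZnCl2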
IMP-1 inhibitor: IMP-1 metallo-beta-lactamase inhibitors, primary screen, biochemical, epi-absorbance readout, Pseudomonas aeruginosa enzyme; metallo-beta-lactamase IMP-1 (Pseudomonas aeruginosa); purified IMP-1, nitrocefin hydrolysis, epi-absorbance fluorescence; inhibition, % at 5.6 µM; 290,000 compounds, 0.45% hits; AID 1556, 2009;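 active means inhibition above the mean plus 3 SD of all compounds in the same screening run, cut at about 4.5% in these data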;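 further: 0% = IMP-1 with DMSO and 100% = DMSO wells lacking enzyme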
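System: purified IMP-1 / Input: IMP-1 dispensed at 0.2 nM / Medium: 50 mM HEPES pH 7.1, 50 µM ZnSO4, 0.05% Brij 35 / Timing: 15 min enzyme–compound preincubation, then 25 min nitrocefin reaction, 25 °C / Technique: plate fluorescence quenching by hydrolysis product, ex 480/em 530 nm / Repeats: singlicate testing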
Fh CTSL1 inh: Fasciola hepatica cathepsin L1 inhibitors, primary screen, counter-screen for PFM18AAP inhibitor project, biochemical, QFRET, fluorogenic peptide substrate. 300,000 compounds, 0.49% hits. recombinant F. hepatica cathepsin L1, Z-Leu-Arg-MCA fluorescence. inhibition, % at 5.96 µM. AID 1906, 2009;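 active means inhibition above the mean of all tested compounds plus 3 SD, set per screening campaign, cut at about 17% in these data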;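 further: 0% = plate median of test compound wells and 100% = 1 µM Z-Phe-Ala-diazomethylketone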
* = called active by the depositor; nt = no result given. This is a sample that favours compounds with a hit; in the whole collection about 2.7% have one here.

SMILES	VIM-2 inhibitor	PfM18AAP inh	IMP-1 inhibitor	Fh CTSL1 inh
COC(=O)c1ccccc1NC1OC(=O)c2ccccc21 (stereo not given)	-3	-2	-4	-2
CCCCc1c(C)nc2nc(SCc3ccc(Cl)cc3)[nH]n2c1=O	-3	-6	-4	nt
Cc1cccc(C(=O)N2CCN(S(=O)(=O)N3CCCCCC3)CC2)c1	-3	-1	-4	-3
CC(C)OCCCNC(=O)c1cc2c(=O)n(C)c3ccccc3c2n1C	10*	-12	0	1
Cc1ccc2oc(=O)c3cc(C(=O)NCCCN4CC(C)CC(C)C4)sc3c2c1 (stereo not given)	10*	7	-2	1
COc1cc2c3nnc(-c4ccc(F)cc4)c-3cn(Cc3cccc(F)c3)c2cc1OC	-4	-5	-4	63*
Cc1cc(Cl)ccc1OCC(O)CNCCc1ccc(S(N)(=O)=O)cc1 (stereo not given)	1	-1	0	2
CCCCCC(=O)N(O)C1CC(=O)N(c2ccccc2)C1=O (stereo not given)	8.1*	-13	1	-1
CC(=O)Nc1ccc(N2C(=O)CSC2c2ccccc2)cc1 (stereo not given)	-6	2	4.8*	3
O=C(c1c(Cl)nc2sccn12)N1CCN(c2cccc(Cl)c2)CC1	-3	-7	-4	-2
CC1OC(Oc2c(-c3cc(O)c(O)c(O)c3)oc3cc(O)cc(O)c3c2=O)C(O)C(O)C1O (stereo not given)	0	45*	-3	nt
COc1ccc(OC)c(NC(=O)Nc2ccc3[nH]ccc3c2)c1	nt	nt	nt	3
O=C(CC1C(=O)NCCN1Cc1ccc(F)cc1)NC1CCCCCCC1 (stereo not given)	-3	14	0	19*
O=C(COc1cccnc1[N+](=O)[O-])c1ccc(Cl)s1	1	32*	1	-1
O=C(Cn1cc(C(F)(F)F)ccc1=O)N/N=C/c1ccc(Cl)cc1	-3	1	-4	0
CCCn1c(NCc2cc(C)ccc2O)nc2ccccc21	-2	30*	-2	-3
O=C1CS/C(=N/N=C2CCCC2)N1	-3	2	-2	-10
COc1ccc(CNC(=O)C2Cc3cc(S(=O)(=O)N4CCCC4)ccc3N2C(C)=O)c(OC)c1 (stereo not given)	3	-7	-2	-1
CC(=O)O[C@H]1C(=O)[C@@]2(C)[C@H]([C@H](OC(=O)c3ccccc3)[C@]3(O)C[C@H](OC(=O)[C@H](O)[C@@H](NC(=O)c4ccccc4)c4ccccc4)C(C)=C1C3(C)C)[C@]1(OC(C)=O)CO[C@@H]1C[C@@H]2O	nt	nt	nt	19*
CN(C)CCNC(=O)c1sc2nc(-c3ccccc3)cc(C(F)(F)F)c2c1N	12*	3	-1	-2
COc1ccc(Cl)cc1NC(=O)CN(C)CC(=O)NC(C)c1ccccc1 (stereo not given)	-2	-9	-2	0
CCNC(=O)c1sc(=S)n(CC)c1N	-2	-15	-4	9
O=C(NC(O)C(=O)c1ccccc1)c1ccc(F)cc1 (stereo not given)	-2	5	-2	18*
CN(C)c1nc(N(C)C)nc(N(C)C)n1	-3	-1	-5	3
CC(=O)c1ccc(NC(=S)Nc2cccc(S(=O)(=O)Nc3c(C)n(C)n(-c4ccccc4)c3=O)c2)cc1	1	-4	-2	1
SMILES	VIM-2 inhibitor	PfM18AAP inh	IMP-1 inhibitor	Fh CTSL1 inh
O=C(O)C1C2C=CC(C2)C1C(=O)NCCCn1ccnc1 (stereo not given)	1	-8	-3	-4
Cc1c(OC(C)C(=O)NCCN2CCOCC2)ccc2c3c(c(=O)oc12)CCCC3 (stereo not given)	9.6*	0	-1	0
COC(=O)[C@]1(CC(C)C)N[C@H](c2ccc(-c3cccc(Cl)c3)cc2)[C@@H]2C(=O)N(C)C(=O)[C@@H]21	nt	nt	nt	-2
Cc1c(C#N)c(NC(=O)CCl)n(Cc2ccccc2)c1C	0	11	-3	40*
O=C(Nc1ccccc1)Nc1ccncc1	-2	-5	-5	0
CC(Oc1ccc2c(c1)oc(=O)c1ccccc12)C(=O)NCCCN1CCOCC1 (stereo not given)	12*	-6	-3	6
O=[N+]([O-])c1ccc(N/N=C/c2cccc(O)c2)cc1	-2	28*	-1	3
N#Cc1ccc(-c2cccs2)nc1SCc1cccnc1	-3	2	-2	2
CN(C)C=Nc1nonc1-c1ncn[nH]1	-3	30*	-2	-2
Cn1cc(/C=C2\SC(=O)NC2=S)c2ccccc21	4	13	5.3*	5
CC(C)CC(C(=O)OCC(=O)Nc1cccc(Cl)c1)N1C(=O)C2CC=CCC2C1=O (stereo not given)	-4	-8	-4	22*
O=Cc1cc(N=Nc2cccc(C(=O)O)c2)ccc1O	-4	25	13*	0
Cn1cccc1C(=O)NC(=O)COC(=O)CNC(=O)CNC(=O)c1ccc(Cl)cc1Cl	2	6	0	-19
CCOc1ccc(NC(=S)N2CCCN(Cc3cc(C)ccc3C)C2)cc1	-3	-1	-2	-2
O=C(CN(Cc1ccco1)C(=O)CNS(=O)(=O)c1ccc(F)cc1)NCc1ccccc1	0	-2	0	2
CSc1cccc(-n2cc(-c3ccc4c(c3)OCO4)[nH]c2=O)c1	-1	29*	2	-3
COc1ccc2cc(CN(Cc3ccco3)C(c3nnnn3C3CCCCC3)C(C)C)c(=O)[nH]c2c1 (stereo not given)	-1	13	-1	3
NC(=S)N/N=C\c1c2ccccc2cc2ccccc12	-2	10	-1	84*
COc1ccccc1NC(=O)c1sc2nc(N3CCOCC3)c3c(c2c1N)CCCC3	-1	27	-1	1
COc1ccc(-n2c(=S)[nH]c3cc(C(=O)NCCCN4CCOCC4)ccc3c2=O)cc1OC	-1	4	-2	1
Cc1cccc(NS(=O)(=O)c2cc3c(cc2C)N(C)CCO3)c1	0	1	0	65*
CC(=O)Nc1ccc2c(CSc3nncs3)cc(=O)oc2c1	3	20	5.4*	1
CCC(Oc1ccc(Br)cc1)C(=O)N1CCN(c2ncccn2)CC1 (stereo not given)	-2	1	-2	4
COc1ccc(NC(=O)C(=O)NNC(=O)c2cccs2)cc1	-4	9	-7	19*
COc1ccccc1CCN1CCCC(CN(C)Cc2ccc(OCCO)cc2)C1 (stereo not given)	-1	-1	-2	0
O=C(Nc1cccc(Cl)c1)c1cccc(N2C(=O)C3CC=CCC3C2=O)c1 (stereo not given)	1	7	18*	4

Compound activity as filed in PubChem.
